Test results taken from ChEMBL document CHEMBL1800073, “Inhibition of 1-deoxy-D-xylulose-5-phosphate reductoisomerase by lipophilic phosphonates: SAR, QSAR, and crystallographic studies” (J Med Chem, 2011).
Active and inactive are the calls of the source. No cut-off for these calls is given here.

Experiments:
[1] = Inhibition of Escherichia coli recombinant DXR using DXP as substrate and MgCl2 as cofactor preincubated for 10 mins
Summary of the method: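 Purified enzyme at 10 nM in 50 mM HEPES pH 7.5 with 2 mM MgCl2, 50 µM NADPH and 25 µg/mL BSA. Inhibitor was preincubated with the enzyme for 10 min at 30 °C, then 100 µM DXP was added. IC50 came from dose-response fits of initial velocities, at least three experiments.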

Escherichia coli = assay: Inhibition of Escherichia coli recombinant DXR using DXP as substrate and MgCl2 as cofactor at 100 uM preincubated for 10 mins
Summary of the method: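 Purified recombinant EcDXR (10 nM) with 2 mM MgCl2, 50 µM NADPH, 50 mM HEPES pH 7.5, 25 µg/mL BSA. Inhibitor pre-incubated with enzyme 10 min at 30 °C; reaction started with 100 µM DXP; NADPH consumption followed at 340 nm.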

[2] = target: T1, 1-deoxy-D-xylulose 5-phosphate reductoisomerase (Mycobacterium tuberculosis) (UniProt P9WNS1); assay: Inhibition of Mycobacterium tuberculosis recombinant DXR expressed in Escherichia coli BL21 (DE3) using DXP as substrate and MgCl2 as cofactor at 100 uM preincubated for 10 mins
T1 sequence (whole entry): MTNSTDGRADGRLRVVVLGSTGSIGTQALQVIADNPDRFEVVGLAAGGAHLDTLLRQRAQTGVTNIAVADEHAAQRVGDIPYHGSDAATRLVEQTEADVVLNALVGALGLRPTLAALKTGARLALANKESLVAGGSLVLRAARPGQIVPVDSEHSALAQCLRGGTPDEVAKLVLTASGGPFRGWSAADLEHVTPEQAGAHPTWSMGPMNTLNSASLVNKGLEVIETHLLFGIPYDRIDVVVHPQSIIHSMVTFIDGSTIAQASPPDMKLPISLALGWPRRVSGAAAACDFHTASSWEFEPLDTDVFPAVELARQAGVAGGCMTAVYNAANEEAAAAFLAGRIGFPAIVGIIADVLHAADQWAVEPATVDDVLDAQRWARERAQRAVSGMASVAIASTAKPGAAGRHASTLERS
Summary of the method: (§1)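 Assay used 50 nM enzyme in 50 mM HEPES pH 7.6 with 4 mM MgCl2, 50 µM NADPH and 25 µg/mL BSA, plus 100 µM DXP added after a 10 min, 30 °C preincubation. IC50 came from initial velocities, at least three experiments.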

[3] = target: T2, 1-deoxy-D-xylulose 5-phosphate reductoisomerase (Mycobacterium tuberculosis, UniProt P9WNS1); assay: Inhibition of Mycobacterium tuberculosis recombinant DXR expressed in Escherichia coli BL21 (DE3) using DXP as substrate and MgCl2 as cofactor preincubated for 10 mins; summary of the method: as §1
T2 sequence (P9WNS1 whole entry): T1 sequence (whole entry)

[4] = Inhibition of DXR

| SMILES | pKi [1] | inhibition (Escherichia coli) | inhibition [2] | Ki [1] [µM] | Ki [3] [µM] | IC50 [4] [µM] |
| --- | --- | --- | --- | --- | --- | --- |
| O=S(=O)(O)Cc1ccc(-c2ccccc2)cn1 | < 3.52 | inactive | inactive |  |  |  |
| O=P(O)(O)CCc1ccccc1O | 3.52 | inactive | inactive |  |  |  |
| O=P(O)(O)Cc1ccc(Cl)c(Cl)c1 | 3.52 | inactive | inactive |  |  |  |
| O=P(O)(O)c1ccccn1 | 3.52 | inactive | inactive |  |  |  |
| O=C(O)Cc1ccncc1 | 3.52 | inactive | inactive |  |  |  |
| O=P(O)(O)Cc1ccc(-c2ccc3ccccc3c2)cn1 | 4.86 |  | inactive | 13.9 |  |  |
| O=P(O)(O)Cc1ccccc1 [BENZYLPHOSPHONIC ACID] | 3.52 | inactive | inactive |  |  |  |
| O=C(O)Cc1ccc(-c2ccccc2)cn1 | < 3.52 | inactive | inactive |  |  |  |
| O=P(O)(O)Cc1cc(Br)ccn1 | 5.46 |  |  | 3.5 | 32.7 |  |
| O=P(O)(O)Cc1ccncc1 | 5.46 |  |  | 3.5 | 6.8 |  |
| O=c1ccc(CP(=O)(O)O)cn1O | 3.52 | inactive | inactive |  |  |  |
| O=P(O)(O)Cc1ccc(-c2ccccc2)cn1 | 6.38 |  |  | 0.42 | 3.2 |  |
| CC(=O)N(O)CCC(c1ccc(Cl)c(Cl)c1)P(=O)(O)O (racemic) | 7.44 |  |  | 0.036 | 1.5 |  |
| O=C(O)c1ccc(-c2ccccc2)cn1 | < 3.52 | inactive | inactive |  |  |  |
| O=C(NO)c1ccccn1 | < 3.52 | inactive | inactive |  |  |  |
| O=P(O)(O)Cc1cccnc1 | 5.3 |  | inactive | 5 |  |  |
| O=P(O)(O)CCCc1ccccn1 | 5.02 |  | inactive | 9.5 |  |  |
| COc1cccc(-c2ccc(CP(=O)(O)O)nc2)c1 | 5.46 |  | inactive | 3.6 |  |  |
| O=C(O)Cc1cccnc1 | < 3.52 | inactive | inactive |  |  |  |
| O=P(O)(O)C(Nc1nccc2ccccc12)P(=O)(O)O |  |  |  | 6.3 |  | 4 |
| CC(=O)N(O)CCCP(=O)(O)O [FR-900098] | 7.72 |  |  | 0.019 | 0.13 |  |
| O=P(O)(O)Cc1ccncn1 | 5.46 |  |  | 3.5 | 12.4 |  |
| O=C(Cc1ccc(-c2ccccc2)cn1)NO | < 3.52 | inactive | inactive |  |  |  |
| O=C(O)Cc1ccccn1 | 3.52 | inactive | inactive |  |  |  |

| SMILES | pKi [1] | inhibition (Escherichia coli) | inhibition [2] | Ki [1] [µM] | Ki [3] [µM] | IC50 [4] [µM] |
| --- | --- | --- | --- | --- | --- | --- |
| O=P(O)(O)Cc1cccc(-c2ccccc2)n1 | 5.46 |  | inactive | 3.5 |  |  |
| O=P(O)(O)Cc1cnccn1 | 4.95 |  | inactive | 11.2 |  |  |
| O=P(O)(O)Cc1ccccn1 [PYRIDIN-2-YLMETHYLPHOSPHONIC ACID] | 5.64 |  |  | 2.3 | 1.6 |  |
| O=P(O)(O)Cc1ccc(-c2ccc(Cl)cc2)cn1 | 5.8 |  | inactive | 1.6 |  |  |
| O=P(O)(O)Cc1ccc(O)cn1 | 6.15 |  |  | 0.7 | 17.3 |  |
| O=CN(O)CCC(c1ccc(Cl)c(Cl)c1)P(=O)(O)O (centres undefined) | 7.24 |  |  | 0.058 | 1.2 |  |
| O=C(Cc1ccccn1)NO | 3.52 | inactive | inactive |  |  |  |
| O=c1ccc(-c2ccccc2)cn1O [1-HYDROXY-5-PHENYLPYRIDIN-2(1H)-ONE] |  |  |  | 0.7 | 21.8 |  |
| O=P(O)(O)Cc1ccc(-c2ccc(F)cc2)cn1 | 5.96 |  |  | 1.1 | 50.7 |  |
| O=P(O)(O)Cc1ccc(Br)cn1 | 5.17 |  |  | 6.7 | 45.2 |  |
| O=P(O)(O)CCc1ccccc1 | 3.52 | inactive | inactive |  |  |  |
| Cc1ccc(-c2ccc(CP(=O)(O)O)nc2)cc1 | 5.41 |  | inactive | 3.9 |  |  |
| O=P(O)(O)CCc1ccccn1 | 4.73 |  | inactive | 18.6 |  |  |
| O=c1cccc(CCP(=O)(O)O)[nH]1 | 3.52 | inactive | inactive |  |  |  |
| O=P(O)(O)C(Nc1ccc(Cl)cn1)P(=O)(O)O |  |  | inactive | 15.3 |  | 7 |
| O=P(O)(O)Cc1ccc(OCc2ccccc2)cn1 | 3.52 | inactive | inactive |  |  |  |
| O=P(O)(O)Cc1cccc(Br)n1 | 5.46 |  | inactive | 3.6 |  |  |
| O=P(O)(O)Cc1cc(-c2ccc(F)cc2)ccn1 | 5.46 |  | inactive | 3.5 |  |  |
| O=P(O)(O)Cc1cccc(O)c1O | 3.52 | inactive | inactive |  |  |  |
| O=P(O)(O)Cc1cc(-c2ccccc2)ccn1 | 5.96 |  |  | 1.1 | 6.9 |  |
| O=P(O)(O)Cc1ccc2ccccc2n1 | 5.1 |  |  | 7.9 | 6.9 |  |
| O=P(O)(O)c1ccccc1 [PHENYLPHOSPHONIC ACID] | 3.52 | inactive | inactive |  |  |  |
| O=C(O)c1ccccn1 [2-PICOLINIC ACID] | 3.52 | inactive | inactive |  |  |  |
